Reference: ChEMBL document CHEMBL1141092, “Synthesis of malarial plasmepsin inhibitors and prediction of binding modes by molecular dynamics simulations” (J Med Chem, 2005)
pKi: −log10 of the molar value.

What was measured:
Plasmepsin I = Plasmepsin I (Plasmodium falciparum, UniProt P39898); assay: Inhibition constant against plasmepsin-1 of Plasmodium falciparum, 10 min using 3 uM of DABCYL-Glu-Arg-Nle-Phe-Le u-Ser-Phe-Pro-EDANS as substrate
In short: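 Recombinant Plm I, amount set to match Plm II catalytic activity, in 100 mM sodium acetate pH 4.5 with 10% glycerol and 0.01% Tween 20. DMSO inhibitor dilutions (1% final DMSO) are added, then 3 µM FRET substrate. Fluorescence rise is followed over a linear 10 min. IC50 comes from a Langmuir fit assuming competitive inhibition, and Ki = IC50/(1+[S]/Km), with Km from Michaelis–Menten.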

Cathepsin D = Cathepsin D (Homo sapiens, UniProt P07339); assay: Inhibition constant against pro-cathepsin D (50 ng/mL) of human liver upon incubation at pH 4.5 for 10 min using DABCYL-Glu-Arg-Nle-Phe-Le u-Ser-Phe-Pro-EDANS as substrate
Cathepsin D, sequence (P07339 65-162 limits assumed): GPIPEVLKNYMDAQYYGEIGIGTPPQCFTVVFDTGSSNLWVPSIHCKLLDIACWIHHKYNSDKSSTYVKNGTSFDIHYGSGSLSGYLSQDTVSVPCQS
Cathepsin D, sequence (P07339 169-412 limits assumed): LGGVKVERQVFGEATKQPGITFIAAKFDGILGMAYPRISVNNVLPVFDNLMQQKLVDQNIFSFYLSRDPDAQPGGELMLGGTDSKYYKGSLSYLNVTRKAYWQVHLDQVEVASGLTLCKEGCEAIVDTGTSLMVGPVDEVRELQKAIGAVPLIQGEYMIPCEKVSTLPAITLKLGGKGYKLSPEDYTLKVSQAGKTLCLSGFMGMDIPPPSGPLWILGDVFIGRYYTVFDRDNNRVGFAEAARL
In short: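 Human liver pro-Cat D at 50 ng/mL is activated for 20 min at 37 °C in 100 mM sodium acetate pH 4.5, 10% glycerol, 0.01% Tween 20. Inhibitor in DMSO (1% final) precedes 3 µM FRET substrate, and the fluorescence increase is followed over a linear 10 min. IC50 is from a competitive Langmuir fit, and Ki = IC50/(1+[S]/Km), with Km from Michaelis–Menten.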

Plasmepsin II = Plasmepsin II (Plasmodium falciparum, UniProt P46925); assay: Inhibition constant against plasmepsin-2 of Plasmodium falciparum 10 min using 3 uM of DABCYL-Glu-Arg-Nle-Phe-Le u-Ser-Phe-Pro-EDANS as substrate
Plasmepsin II, sequence (P46925 whole entry): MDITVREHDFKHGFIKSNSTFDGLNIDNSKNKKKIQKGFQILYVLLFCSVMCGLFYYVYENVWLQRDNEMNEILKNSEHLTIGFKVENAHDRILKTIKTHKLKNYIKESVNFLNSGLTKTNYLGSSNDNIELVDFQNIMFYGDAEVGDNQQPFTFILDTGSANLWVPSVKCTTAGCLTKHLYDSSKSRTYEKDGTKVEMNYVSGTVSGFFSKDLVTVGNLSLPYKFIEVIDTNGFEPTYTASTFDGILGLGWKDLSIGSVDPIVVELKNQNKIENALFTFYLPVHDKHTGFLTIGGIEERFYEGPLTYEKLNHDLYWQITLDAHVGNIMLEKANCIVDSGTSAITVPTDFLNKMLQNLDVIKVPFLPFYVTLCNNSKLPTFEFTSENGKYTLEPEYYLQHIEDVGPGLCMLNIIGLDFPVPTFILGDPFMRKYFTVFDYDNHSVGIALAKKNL
In short: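 Pro-Plm II at 3 nM is self-activated by 40 min preincubation at room temperature in 100 mM sodium acetate pH 4.5, 10% glycerol, 0.01% Tween 20. Inhibitor in DMSO (1% final) is added before 3 µM FRET substrate, and the linear fluorescence increase is read over 10 min. IC50 is fitted to a competitive Langmuir isotherm and converted to Ki via IC50/(1+[S]/Km).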

Plasmepsin IV = Plasmepsin IV (Plasmodium falciparum 3D7, UniProt Q8IM16); assay: Inhibition constant against plasmepsin-4 of Plasmodium falciparum
Plasmepsin IV, sequence (Q8IM16 whole entry): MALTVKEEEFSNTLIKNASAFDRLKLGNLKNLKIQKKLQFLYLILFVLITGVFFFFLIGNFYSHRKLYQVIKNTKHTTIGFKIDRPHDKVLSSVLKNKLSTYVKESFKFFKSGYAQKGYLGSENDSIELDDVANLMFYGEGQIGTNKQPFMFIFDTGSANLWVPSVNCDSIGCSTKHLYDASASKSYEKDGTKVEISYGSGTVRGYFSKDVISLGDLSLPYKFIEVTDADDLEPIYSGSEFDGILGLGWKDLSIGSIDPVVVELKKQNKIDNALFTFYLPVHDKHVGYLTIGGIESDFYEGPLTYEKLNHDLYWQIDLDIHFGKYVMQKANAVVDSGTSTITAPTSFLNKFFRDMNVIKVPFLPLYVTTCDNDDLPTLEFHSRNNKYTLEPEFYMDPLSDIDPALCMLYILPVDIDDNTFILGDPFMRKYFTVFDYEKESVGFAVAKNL

Plasmepsin I, sequence (P39898 whole entry): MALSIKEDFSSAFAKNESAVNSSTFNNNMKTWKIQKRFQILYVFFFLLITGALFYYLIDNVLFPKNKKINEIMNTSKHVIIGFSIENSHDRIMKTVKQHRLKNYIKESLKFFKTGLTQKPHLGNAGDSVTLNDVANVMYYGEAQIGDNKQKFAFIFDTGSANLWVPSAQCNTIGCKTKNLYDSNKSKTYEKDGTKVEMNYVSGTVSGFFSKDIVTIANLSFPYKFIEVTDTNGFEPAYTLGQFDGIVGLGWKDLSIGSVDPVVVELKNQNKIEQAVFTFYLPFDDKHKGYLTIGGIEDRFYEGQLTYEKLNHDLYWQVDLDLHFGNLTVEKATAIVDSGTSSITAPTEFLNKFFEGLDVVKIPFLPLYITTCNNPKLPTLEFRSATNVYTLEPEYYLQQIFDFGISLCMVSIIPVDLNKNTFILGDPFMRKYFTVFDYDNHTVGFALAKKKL

O=C(CCCc1ccccc1)NNC(=O)[C@H](OC/C=C/Br)[C@H](O)[C@@H](O)[C@@H](OC/C=C/Br)C(=O)N[C@H]1c2ccccc2C[C@H]1O
pKi (Plasmepsin I): 7.96
pKi (Cathepsin D): < 5.22
pKi (Plasmepsin II): 8.00

O=C(CCN1CCOCC1)NNC(=O)[C@H](OC/C=C/Br)[C@H](O)[C@@H](O)[C@@H](OC/C=C/Br)C(=O)N[C@H]1c2ccccc2C[C@H]1O
pKi (Plasmepsin I): 5.70
pKi (Cathepsin D): < 5.22
pKi (Plasmepsin II): 5.89

CC(C)(C)c1ccc(C(=O)NNC(=O)[C@H](OC/C=C/Br)[C@H](O)[C@@H](O)[C@@H](OC/C=C/Br)C(=O)NNC(=O)c2ccc(C(C)(C)C)cc2)cc1
pKi (Plasmepsin I): 5.74
pKi (Plasmepsin IV): 6.32
pKi (Cathepsin D): 5.52
pKi (Plasmepsin II): 5.82

O=C(CCc1c[nH]c2ccccc12)NNC(=O)[C@H](OC/C=C/Br)[C@H](O)[C@@H](O)[C@@H](OC/C=C/Br)C(=O)N[C@H]1c2ccccc2C[C@H]1O
pKi (Plasmepsin I): 7.72
pKi (Cathepsin D): < 5.22
pKi (Plasmepsin II): 8.22

CC(C)(C)c1ccc(-c2nnc([C@H](OC/C=C/Br)[C@H](O)[C@@H](O)[C@@H](OC/C=C/Br)C(=O)N[C@H]3c4ccccc4C[C@H]3O)o2)cc1
pKi (Plasmepsin I): < 5.52
pKi (Cathepsin D): < 5.22
pKi (Plasmepsin II): < 5.30

CC(=O)c1ccc(/C=C/CO[C@@H](C(=O)NNC(=O)CCc2ccccc2)[C@H](O)[C@@H](O)[C@@H](OC/C=C/c2ccc(C(C)=O)cc2)C(=O)N[C@H]2c3ccccc3C[C@H]2O)cc1
pKi (Plasmepsin I): 7.42
pKi (Cathepsin D): 5.92
pKi (Plasmepsin II): 6.84

O=C(Cc1ccccc1)NNC(=O)[C@H](OC/C=C/Br)[C@H](O)[C@@H](O)[C@@H](OC/C=C/Br)C(=O)N[C@H]1c2ccccc2C[C@H]1O
pKi (Plasmepsin I): 7.51
pKi (Cathepsin D): < 5.22
pKi (Plasmepsin II): 7.85

Cc1nnc([C@H](OC/C=C/Br)[C@H](O)[C@@H](O)[C@@H](OC/C=C/Br)C(=O)N[C@H]2c3ccccc3C[C@H]2O)o1
pKi (Plasmepsin I): < 5.52
pKi (Cathepsin D): < 5.22
pKi (Plasmepsin II): < 5.30

C=CCO[C@@H](C(=O)N[C@H]1c2ccccc2C[C@H]1O)[C@H](O)[C@@H](O)[C@@H](OCC=C)C(=O)N[C@H]1c2ccccc2C[C@H]1O
pKi (Plasmepsin IV): < 5.30

CN1CCN(CCC(=O)NNC(=O)[C@H](OC/C=C/Br)[C@H](O)[C@@H](O)[C@@H](OC/C=C/Br)C(=O)N[C@H]2c3ccccc3C[C@H]2O)CC1
pKi (Plasmepsin I): 5.96
pKi (Cathepsin D): < 5.22
pKi (Plasmepsin II): 6.23

O=C(N[C@H]1c2ccccc2C[C@H]1O)[C@H](OC/C=C/Br)[C@H](O)[C@@H](O)[C@@H](OC/C=C/Br)c1nnc(CCc2ccccc2)o1
pKi (Plasmepsin I): < 5.52
pKi (Cathepsin D): < 5.22
pKi (Plasmepsin II): 5.54

CC(C)(C)c1ccc(-c2nnc([C@H](OC/C=C/Br)[C@H](O)[C@@H](O)[C@@H](OC/C=C/Br)c3nnc(-c4ccc(C(C)(C)C)cc4)o3)o2)cc1
pKi (Plasmepsin I): < 5.52
pKi (Plasmepsin IV): 7.46
pKi (Cathepsin D): < 5.22
pKi (Plasmepsin II): < 5.30

O=C(N[C@H]1c2ccccc2C[C@H]1O)[C@H](OC/C=C/Br)[C@H](O)[C@@H](O)[C@@H](OC/C=C/Br)c1nnc(CCCc2ccccc2)o1
pKi (Plasmepsin I): 5.80
pKi (Cathepsin D): < 5.22
pKi (Plasmepsin II): 5.64

CC(=O)NNC(=O)[C@H](OC/C=C/Br)[C@H](O)[C@@H](O)[C@@H](OC/C=C/Br)C(=O)N[C@H]1c2ccccc2C[C@H]1O
pKi (Plasmepsin I): 6.16
pKi (Cathepsin D): < 5.22
pKi (Plasmepsin II): 6.44

O=C(N[C@H]1c2ccccc2C[C@H]1O)[C@H](OC/C=C/Br)[C@H](O)[C@@H](O)[C@@H](OC/C=C/Br)c1nnc(-c2ccccc2)o1
pKi (Plasmepsin I): < 5.52
pKi (Cathepsin D): < 5.22
pKi (Plasmepsin II): 5.47

CC(C)(C)c1ccc(C(=O)NNC(=O)[C@H](OC/C=C/Br)[C@H](O)[C@@H](O)[C@@H](OC/C=C/Br)C(=O)N[C@H]2c3ccccc3C[C@H]2O)cc1
pKi (Plasmepsin I): 6.70
pKi (Cathepsin D): < 5.22
pKi (Plasmepsin II): 6.85

CC(=O)NNC(=O)[C@H](OC/C=C/Br)[C@H](O)[C@@H](O)[C@@H](OC/C=C/Br)C(=O)NNC(C)=O
pKi (Plasmepsin I): < 5.52
pKi (Cathepsin D): < 5.22
pKi (Plasmepsin II): < 5.30

O=C(CCc1ccccc1)NNC(=O)[C@H](OC/C=C/c1ccc2c(c1)OCO2)[C@H](O)[C@@H](O)[C@@H](OC/C=C/c1ccc2c(c1)OCO2)C(=O)N[C@H]1c2ccccc2C[C@H]1O
pKi (Plasmepsin I): 8.22
pKi (Cathepsin D): 6.10
pKi (Plasmepsin II): 7.96

Cc1nnc([C@H](OC/C=C/Br)[C@H](O)[C@@H](O)[C@@H](OC/C=C/Br)c2nnc(C)o2)o1
pKi (Plasmepsin I): < 5.52
pKi (Cathepsin D): < 5.22
pKi (Plasmepsin II): < 5.30

O=C(CCc1ccccc1)NNC(=O)[C@H](OC/C=C/Br)[C@H](O)[C@@H](O)[C@@H](OC/C=C/Br)C(=O)N[C@H]1c2ccccc2C[C@H]1O
pKi (Plasmepsin I): 8.05
pKi (Cathepsin D): < 5.22
pKi (Plasmepsin II): 8.15

Cc1n[nH]c([C@H](OC/C=C/Br)[C@H](O)[C@@H](O)[C@@H](OC/C=C/Br)C(=O)N[C@H]2c3ccccc3C[C@H]2O)n1
pKi (Plasmepsin I): < 5.52
pKi (Cathepsin D): < 5.22
pKi (Plasmepsin II): < 5.30

O=C(NNC(=O)[C@H](OC/C=C/Br)[C@H](O)[C@@H](O)[C@@H](OC/C=C/Br)C(=O)N[C@H]1c2ccccc2C[C@H]1O)c1ccccc1
pKi (Plasmepsin I): 6.58
pKi (Cathepsin D): < 5.22
pKi (Plasmepsin II): 6.77

C=CCO[C@@H](C(=O)NNC(=O)CCc1ccccc1)[C@H](O)[C@@H](O)[C@@H](OCC=C)C(=O)N[C@H]1c2ccccc2C[C@H]1O
pKi (Plasmepsin I): 6.91
pKi (Cathepsin D): < 5.22
pKi (Plasmepsin II): 6.79

O=C(N[C@H]1c2ccccc2C[C@H]1O)[C@H](OC/C=C/Br)[C@H](O)[C@@H](O)[C@@H](OC/C=C/Br)c1nnc(Cc2ccccc2)o1
pKi (Plasmepsin I): < 5.52
pKi (Cathepsin D): < 5.22
pKi (Plasmepsin II): 5.68
